Converted amounts (≈) assume the structure as drawn. The source made the active and inactive calls. The calls are words filed in the database; no cut-off is given here.
Key:
[1] = AUC in Mycobacterium tuberculosis H37Rv ATCC 2517-infected hollow fiber system based in vitro pharmacokinetic-pharmacodynamic tuberculosis model at 7 mg/L for 2 hrs; assay type: ADME
[2] = system: Mycobacterium tuberculosis; experiment: Antimycobacterial activity against Mycobacterium tuberculosis H37Rv ATCC 2517 infected in hollow fiber system based in vitro pharmacokinetic-pharmacodynamic tuberculosis model assessed as microbial killing administered at simulated dose of 4200 mg, po once weekly; assay type: functional, organism-based
Procedure, shortened: (§1)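 Hollow-fiber model at 37°C with 5% CO2. […] Schedules were daily for 7 days, twice weekly (day 0 and 3.5) or once weekly, plus an untreated control. Peripheral samples were taken daily for 7 days, saline-washed twice and plated on 7H10 agar; kill is relative to baseline.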

[3] = system: Mycobacterium tuberculosis; experiment: Antimycobacterial activity against Mycobacterium tuberculosis H37Rv ATCC 2517 infected in hollow fiber system based in vitro pharmacokinetic-pharmacodynamic tuberculosis model assessed as microbial killing administered at simulated dose of 2100 mg, po twice weekly; assay type: functional, organism-based; procedure, shortened: as §1
[4] = system: Mycobacterium tuberculosis; experiment: Antimycobacterial activity against Mycobacterium tuberculosis H37Rv ATCC 2517 infected in hollow fiber system based in vitro pharmacokinetic-pharmacodynamic tuberculosis model assessed as microbial killing administered at simulated dose of 600 mg/day for 7 days; assay type: functional; procedure, shortened: as §1
[5] = AUC in Mycobacterium tuberculosis H37Rv ATCC 2517-infected hollow fiber system based in vitro pharmacokinetic-pharmacodynamic tuberculosis model at 7 mg/L for 1 hr; assay type: ADME
Homo sapiens [6] = experiment: fCmax in Mycobacterium tuberculosis H37Rv ATCC 2517-infected patient serum at 600 mg/day, po; assay type: ADME, organism-based
[7] = AUC (0 to 168 hrs) in Mycobacterium tuberculosis H37Rv ATCC 2517-infected hollow fiber system based in vitro pharmacokinetic-pharmacodynamic tuberculosis model administered at dose simulating 4200 mg once weekly schedule; assay type: ADME; design: time < 168 hr, dose 4200 mg
Procedure, shortened: (§2)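 Samples were cleaned up by solid-phase extraction and quantified by LC-MS (C18 column, 25 mM ammonium acetate/acetonitrile 58:42).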

Homo sapiens [8] = experiment: fAUC (0 to infinity) in Mycobacterium tuberculosis H37Rv ATCC 2517-infected patient serum at 600 mg/day, po; assay type: ADME, organism-based
[9] = system: Mycobacterium tuberculosis; experiment: Post antibiotic effect against Mycobacterium tuberculosis H37Rv ATCC 2517 infected hollow fiber system based in vitro pharmacokinetic-pharmacodynamic tuberculosis model at 7 mg/L administered for 2 hrs; assay type: functional
[10] = system: Mycobacterium tuberculosis; experiment: Post antibiotic effect against Mycobacterium tuberculosis H37Rv ATCC 2517 infected hollow fiber system based in vitro pharmacokinetic-pharmacodynamic tuberculosis model at 14 mg/L administered for 0.5 hrs; assay type: functional
Procedure, shortened: (§3)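 Broth cultures grown 4 days were exposed at 10^6 CFU/ml to the stated concentration and duration. They were then washed twice by centrifugation (2,000 x g, 10 min) and resuspended in fresh broth, shaken at 37°C in 5% CO2, and sampled every other day for agar counts. PAE equals the time for exposed cultures to grow 1 log10 CFU/ml minus that for controls. The study was performed twice.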

[11] = system: Mycobacterium tuberculosis; experiment: Post antibiotic effect against Mycobacterium tuberculosis H37Rv ATCC 2517 infected hollow fiber system based in vitro pharmacokinetic-pharmacodynamic tuberculosis model at 2 mg/L administered for 7 hrs; assay type: functional; procedure, shortened: as §3
[12] = system: Mycobacterium tuberculosis; experiment: Antimycobacterial activity against drug-sensitive Mycobacterium tuberculosis H37Rv ATCC 2517-infected hollow fiber system based in vitro pharmacokinetic-pharmacodynamic tuberculosis model assessed as rate constant for maximal bacterial kill; assay type: functional
[13] = system: Mycobacterium tuberculosis; experiment: Post antibiotic effect against Mycobacterium tuberculosis H37Rv ATCC 2517 infected hollow fiber system based in vitro pharmacokinetic-pharmacodynamic tuberculosis model at 7 mg/L administered for 1 hr; assay type: functional; procedure, shortened: as §3
Homo sapiens [14] = experiment: fCmax in Mycobacterium tuberculosis H37Rv ATCC 2517-infected patient serum at 2100 mg, po administered twice a week; assay type: ADME, organism-based; settings: in vivo
[15] = system: Mycobacterium tuberculosis; experiment: Drug uptake in Mycobacterium tuberculosis H37Rv ATCC 2517-infected hollow fiber system based in vitro pharmacokinetic-pharmacodynamic tuberculosis model; assay type: ADME, organism-based
Procedure, shortened: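 Log-phase culture was adjusted to 10^6 CFU/ml in 7H9 broth held at 37°C or 0°C, then given 0, 2, 7 or 14 mg/liter drug. Samples taken at 0, 5, 15, 30 and 60 min were spun through silicone oil, and drug in the pellet was measured by LC-MS. Values at 0°C (cell-wall binding) were subtracted from those at 37°C. Cell volume was estimated from protein by BCA. Run in triplicate.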

Homo sapiens [16] = experiment: fAUC (0 to 168 hrs) in Mycobacterium tuberculosis H37Rv ATCC 2517-infected patient serum at 4200 mg, po administered once a week; assay type: ADME, organism-based; settings: in vivo
[17] = AUC (0 to 168 hrs) in Mycobacterium tuberculosis H37Rv ATCC 2517-infected hollow fiber system based in vitro pharmacokinetic-pharmacodynamic tuberculosis model; assay type: ADME; design: time < 168 hr; procedure, shortened: as §2
[18] = system: Mycobacterium tuberculosis; experiment: Antimycobacterial activity against drug-sensitive Mycobacterium tuberculosis H37Rv ATCC 2517-infected hollow fiber system based in vitro pharmacokinetic-pharmacodynamic tuberculosis model assessed as concentration needed to achieve 50% maximal killing rate; assay type: functional
[19] = system: Mycobacterium tuberculosis; experiment: Antimycobacterial activity against drug-sensitive Mycobacterium tuberculosis H37Rv ATCC 2517-infected hollow fiber system based in vitro pharmacokinetic-pharmacodynamic tuberculosis model assessed as sigmoidicity constant for microbial killing; assay type: functional
[20] = AUC (0 to 168 hrs) in Mycobacterium tuberculosis H37Rv ATCC 2517-infected patient serum at 600 mg/day, po; assay type: ADME, organism-based, Plasma; design: time < 168 hr, dose 600 mg/day, route oral; settings: human
[21] = system: Mycobacterium tuberculosis; experiment: Antimycobacterial activity against drug-sensitive Mycobacterium tuberculosis H37Rv ATCC 2517-infected hollow fiber system based in vitro pharmacokinetic-pharmacodynamic tuberculosis model assessed as concentration needed to achieve 50% effect on maximal growth rate; assay type: functional
[22] = system: Mycobacterium tuberculosis; experiment: Antimycobacterial activity against drug-sensitive Mycobacterium tuberculosis H37Rv ATCC 2517-infected hollow fiber system based in vitro pharmacokinetic-pharmacodynamic tuberculosis model assessed as rate constant for maximal bacterial growth; assay type: functional
[23] = AUC in Mycobacterium tuberculosis H37Rv ATCC 2517-infected hollow fiber system based in vitro pharmacokinetic-pharmacodynamic tuberculosis model at 2 mg/L for 7 hrs; assay type: ADME
[24] = system: Mycobacterium tuberculosis; experiment: microbe, parasite or virus in culture
Homo sapiens [25] = experiment: fAUC (0 to 168 hrs) in Mycobacterium tuberculosis H37Rv ATCC 2517-infected patient serum at 2100 mg, po administered twice a week; assay type: ADME, organism-based; settings: in vivo
[26] = Clearance in Mycobacterium tuberculosis H37Rv ATCC 2517-infected hollow fiber system based in vitro pharmacokinetic-pharmacodynamic tuberculosis model; assay type: ADME, organism-based
Homo sapiens [27] = experiment: fCmax in Mycobacterium tuberculosis H37Rv ATCC 2517-infected patient serum at 4200 mg, po administered once a week; assay type: ADME, organism-based; settings: in vivo
[28] = system: Mycobacterium tuberculosis; experiment: Antimycobacterial activity against drug-sensitive Mycobacterium tuberculosis H37Rv ATCC 2517-infected hollow fiber system based in vitro pharmacokinetic-pharmacodynamic tuberculosis model assessed as sigmoidicity constant for drug effect on microbial growth; assay type: functional
[29] = AUC in Mycobacterium tuberculosis H37Rv ATCC 2517-infected hollow fiber system based in vitro pharmacokinetic-pharmacodynamic tuberculosis model at 14 mg/L for 0.5 hrs; assay type: ADME

CO[C@H]1/C=C/O[C@@]2(C)Oc3c(C)c(O)c4c(O)c(c(/C=N/N5CCN(C)CC5)c(O)c4c3C2=O)NC(=O)/C(C)=C\C=C\[C@H](C)[C@H](O)[C@@H](C)[C@@H](O)[C@@H](C)[C@H](OC(C)=O)[C@@H]1C [RIFAMPIN]
AUC at 2 h, 7 mg/L [1]: 14000 ng·h/mL
Activity [2]: Active
Activity [3]: Active
CFU [4]: 1.95 mL⁻¹
AUC at 1 h, 7 mg/L [5]: 7000 ng·h/mL
fCmax (Homo sapiens [6]): 2 mg/L
AUC(0-t) at 168 h [7]: 14000 ng·h/mL
fAUC (Homo sapiens [8]): 16000 ng·h/mL
PAE [9]: 12.9 days
PAE [10]: 19.3 days
PAE [11]: 5.2 days
Kkmax [12]: 15.829 ×10⁻³ log10CFU/ml/hr
PAE [13]: 12 days
fCmax (Homo sapiens [14]): 7 mg/L
Drug uptake [15]: Dose-dependent effect
fAUC (Homo sapiens [16]): 112000 ng·h/mL
AUC(0-t) at 168 h [17]: 122000 ng·h/mL
C50k [18]: 7.652 mg/L
Hk [19]: 1.388
AUC at 168 h [20]: 112000 ng·h/mL
C50g [21]: 1932 mg/L
Kgmax [22]: 9.756 ×10⁻³ log10CFU/ml/hr
AUC at 7 h, 2 mg/L [23]: 14000 ng·h/mL
MIC90 [24]: 0.125 µg/mL (≈ 0.152 µM)
fAUC (Homo sapiens [25]): 112000 ng·h/mL
CL [26]: 99 L/h
fCmax (Homo sapiens [27]): 14 mg/L
Hg [28]: 0.361
AUC at 0.5 h, 14 mg/L [29]: 7000 ng·h/mL

Source: ChEMBL document CHEMBL1137651 (Antimicrob Agents Chemother, 2007)
